Measurements from the RNAGym collection of RNA variant scans (doi:10.1002/anie.201605470).

B1: Osa-1-4 twister ribozyme (parent)
chain: CCGCCUAACACUGCCAAUGCCGGUCCCAAGCCCGGAUAAAAGUGGAGGGGGCGG

Variants of: B1
Assay: self-cleavage, relative activity (ratio to wild type); higher = more cleavage; co-transcriptional
In short: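 Relative activity is the fraction cleaved divided by that of the wild-type ribozyme. The library came from a DNA template for a 54-nucleotide Oryza sativa twister ribozyme, doped at the 48 positions downstream of the cleavage site with 97 % wild-type base and 1 % of each other base. After 2 h of in vitro transcription at 37 °C with co-transcriptional self-cleavage, the RNA was reverse-transcribed with a template-switching oligonucleotide, amplified by PCR and deep-sequenced, and reads with or without upstream sequence gave the cleavage status.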

| Variant | self-cleavage |
| --- | --- |
| G49A U18G | 0.29 |
| G50U U18C | 0.97 |
| G50U U18G | 0.8 |
| G50U U18A | 0.89 |
| G50A G54A | 0.97 |
| G50A G54C | 0.99 |
| G50A G54U | 0.96 |
| G51U G53U | 0.12 |
| G51U G53A | 0.19 |
| G51U G53C | 0.05 |
| C52A G23A | 0.17 |
| C52A G23U | 0.09 |
| C52A G23C | 0.06 |
| G49A U24G | 0.01 |
| G49A U24A | 0.05 |
| G49A U24C | 0.05 |
| G48A U37A | 0.06 |
| G48A U37C | 0.11 |
| G48A U37G | 0.16 |
| G48C U18A | 0.09 |
| G48C U18G | 0.1 |
| G48C U18C | 0.1 |
| C52A G34U | 0.39 |
| C52A G34C | 0.21 |

| Variant | self-cleavage |
| --- | --- |
| C52A G34A | 0.65 |
| G48A U12C | 0.04 |
| G48A U12A | 0.07 |
| G48A U12G | 0.04 |
| G51C U24G | 0.02 |
| G51C U24A | 0.04 |
| G51C U24C | 0.04 |
| G50U U24A | 0.13 |
| G50U U24G | 0.02 |
| G50U U24C | 0.28 |
| G48C G50U | 0.1 |
| G48C G50A | 0.3 |
| G48C G50C | 0.1 |
| G48U G54A | 0.11 |
| G48U G54U | 0.34 |
| G48U G54C | 0.1 |
| G49U U24C | 0.04 |
| G49U U24G | 0.02 |
| G49U U24A | 0.04 |
| G50A U24G | 0.02 |
| G50A U24A | 0.6 |
| G50A U24C | 0.64 |
| G48U G50A | 0.21 |
| G48U G50U | 0.07 |

| Variant | self-cleavage |
| --- | --- |
| G48U G50C | 0.07 |
| G50U U12C | 0.62 |
| G50U U12A | 0.82 |
| G50U U12G | 0.47 |
| G50A U18C | 0.45 |
| G50A U18G | 0.79 |
| G50A U18A | 0.61 |
| G49U U12C | 0.04 |
| G49U U12G | 0.07 |
| G49U U12A | 0.09 |
| G48U G51C | 0.04 |
| G48U G51A | 0.11 |
| G48U G51U | 0.07 |
| G51A G54C | 0.95 |
| G51A G54U | 0.83 |
| G51A G54A | 0.85 |
| G49C G54C | 0.05 |
| G49C G54U | 0.08 |
| G49C G54A | 0.06 |
| G49C G51A | 0.12 |
| G49C G51U | 0.08 |
| G49C G51C | 0.04 |
| G48A G54A | 0.15 |
| G48A G54C | 0.15 |

| Variant | self-cleavage |
| --- | --- |
| G48A G54U | 0.37 |
| G48C G51C | 0.04 |
| G48C G51A | 0.11 |
| G48C G51U | 0.06 |
| G48U U18C | 0.08 |
| G48U U18G | 0.13 |
| G48U U18A | 0.07 |
| G48U U24C | 0.03 |
| G48U U24A | 0.03 |
| G48U U24G | 0.01 |
| G48A U43A | 0.06 |
| G48A U43C | 0.06 |
| G48A U43G | 0.06 |
| C52A | 1.02 |
| G48C G53U | 0.07 |
| G48C G53A | 0.09 |
| G48C G53C | 0.05 |
| G49A U37A | 0.13 |
| G49A U37G | 0.27 |
| G49A U37C | 0.19 |
| G51A U18C | 0.46 |
| G51A U18G | 0.64 |
| G51A U18A | 0.62 |
| G50C U18A | 0.95 |

| Variant | self-cleavage |
| --- | --- |
| G50C U18G | 0.75 |
| G50C U18C | 0.95 |
| G50U U37G | 1.04 |
| G50U U37A | 0.85 |
| G50U U37C | 1.06 |
| G51A U24G | 0.02 |
| G51A U24A | 0.08 |
| G51A U24C | 0.08 |
| G49U U43G | 0.06 |
| G49U U43A | 0.08 |
| G49U U43C | 0.04 |
| G48A G53C | 0.07 |
| G48A G53U | 0.09 |
| G48A G53A | 0.11 |
| G48A U18C | 0.1 |
| G48A U18A | 0.09 |
| G48A U18G | 0.13 |
| G49U U37G | 0.3 |
| G49U U37A | 0.12 |
| G49U U37C | 0.18 |
| G50C G53A | 0.11 |
| G50C G53C | 0.06 |
| G50C G53U | 0.11 |
| G50U G54A | 0.79 |

| Variant | self-cleavage |
| --- | --- |
| G50U G54U | 0.52 |
| G50U G54C | 0.15 |
| G50A G53A | 0.94 |
| G50A G53C | 0.32 |
| G50A G53U | 0.9 |
| G49U G50U | 0.21 |
| G49U G50C | 0.31 |
| G49U G50A | 0.5 |
| C52A G35C | 0.22 |
| C52A G35A | 0.8 |
| C52A G35U | 0.81 |
| G51U G54C | 0.51 |
| G51U G54U | 0.4 |
| G51U G54A | 0.25 |
| G50C G51C | 0.08 |
| G50C G51A | 0.71 |
| G50C G51U | 0.32 |
| G48U G49U | 0.05 |
| G48U G49A | 0.04 |
| G48U G49C | 0.03 |
| G49C U43A | 0.08 |
| G49C U43G | 0.04 |
| G49C U43C | 0.1 |
| G51C U18A | 0.12 |

| Variant | self-cleavage |
| --- | --- |
| G51C U18C | 0.13 |
| G51C U18G | 0.13 |
| G49U G53U | 0.07 |
| G49U G53A | 0.07 |
| G49U G53C | 0.04 |
| G50C U43G | 0.36 |
| G50C U43A | 0.75 |
| G50C U43C | 0.45 |
| G48U U12C | 0.04 |
| G48U U12A | 0.07 |
| G48U U12G | 0.05 |
| G50A U43G | 0.15 |
| G50A U43A | 0.38 |
| G50A U43C | 0.35 |
| G48C G49A | 0.05 |
| G48C G49C | 0.07 |
| G48C G49U | 0.04 |
| G50A G51U | 0.16 |
| G50A G51C | 0.12 |
| G50A G51A | 0.5 |
| G49U U18C | 0.16 |
| G49U U18A | 0.15 |
| G49U U18G | 0.29 |
